The record followed here is ChEMBL document CHEMBL1134569, “Synthesis and in vitro and in vivo antimalarial activity of new 4-anilinoquinolines” (J Med Chem, 2001).

The nature of data set [1]: Cytotoxicity upon MPMs (mouse peritoneal macrophages) at 2 uM concentration; NT=No toxicity. The method in brief: (§1)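 Mouse peritoneal macrophages harvested 48 h after potato-starch stimulation and seeded at 30000 cells/well. After 24 h, washed and exposed to 2-fold drug dilutions in RPMI + 5% FCS (final DMSO below 0.5%) at 37 °C, 5% CO₂, for 7 days. Toxicity scored microscopically as toxic or not versus untreated controls.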

The nature of data set [2]: Cytotoxicity upon MPMs (mouse peritoneal macrophages) at 3.1 uM concentration; NT= No toxicity. The method, boiled down:
as §1

Data set [3] can be described thus: Cytotoxicity upon MRC-5 cells (diploid embryonic lung cell line) at 12.5 uM concentration. The format is cell-based, MRC5. Conditions: human; call rule not given here. The method, boiled down: (§2)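 MRC-5 human diploid embryonic lung cells seeded at 5000/well, washed after 24 h, then given 2-fold drug dilutions in RPMI + 5% FCS (final DMSO below 0.5%). Incubated at 37 °C, 5% CO₂, for 7 days. MTT read-out at 540 nm, scored as percent absorbance reduction versus untreated controls.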

The nature of data set [4]: Cytotoxicity upon MRC-5 cells (diploid embryonic lung cell line) at 25 uM concentration. The format is cell-based, MRC5. The following applies: human. The method, boiled down: as §2
A short description of data set [5]: Cytotoxicity upon MRC-5 cells (diploid embryonic lung cell line) at 3.1 uM concentration. Format: cell-based, MRC5. Conditions: human. The method, boiled down:
as §2

Data set [6] is described as follows: Cytotoxicity upon MRC-5 cells (diploid embryonic lung cell line) at 32 uM concentration. The format is cell-based, MRC5. The following applies: human. The method, boiled down:
as §2

Data set [7] in a line: Cytotoxicity upon MRC-5 cells (diploid embryonic lung cell line) at 6.3 uM concentration. Format: cell-based, MRC5. Conditions: human. The method, boiled down: as §2
Data set [8] is described as follows: Cytotoxicity upon MRC-5 cells (diploid embryonic lung cell line) at 8 uM concentration. The format is cell-based, MRC5. The following applies: human. The method in brief: as §2
The nature of data set [9]: Cytotoxicity upon MPMs (mouse peritoneal macrophages) at 12.5 uM concentration; Toxic Compound. The method, boiled down:
as §1

Data set [10] in a line: Cytotoxicity upon MPMs (mouse peritoneal macrophages) at 32 uM concentration; Toxic Compound. The method in brief: as §1
Data set [11] can be described thus: Cytotoxicity upon MPMs (mouse peritoneal macrophages) at 6.3 uM concentration; Toxic Compound. The method, boiled down:
as §1

Data set [12] is described as follows: Cytotoxicity upon MRC-5 cells (diploid embryonic lung cell line) at 1 uM concentration. Conditions: human. Format: cell-based, MRC5. The method, boiled down:
as §2

In data set [13] the test system is Plasmodium falciparum. Nature of the data set: Inhibitory activity against chloroquine-resistant Plasmodium falciparum K1. The format is functional, organism-based.
The subject of data set [14] is Plasmodium falciparum. The data set can be described thus: Inhibitory activity against chloroquine-resistant Plasmodium falciparum FcB1R. The format is functional, organism-based. The following applies: Plasmodium falciparum.
Data set [15] deals with Plasmodium falciparum. The data set can be described thus: Inhibitory activity against chloroquine-sensitive Plasmodium falciparum THAI.
Data set [16] in a line: Cytotoxicity upon MPMs (mouse peritoneal macrophages) at 2 uM. The method in brief:
as §1

A short description of data set [17]: Cytotoxicity upon MRC-5 cells (diploid embryonic lung cell line) at 25 uM conc. The format is cell-based, MRC5. Conditions: human. The method, boiled down: as §2
A short description of data set [18]: Cytotoxicity upon MRC-5 cells (diploid embryonic lung cell line) at 6.3 uM. The following applies: human. Format: cell-based, MRC5. The method in brief: as §2
Data set [19] is described as follows: Cytotoxicity upon MPMs (mouse peritoneal macrophages) at 12.5 uM conc.; Toxic. The method in brief: as §1
The nature of data set [20]: Cytotoxicity upon MPMs (mouse peritoneal macrophages) at 6.3 uM conc.; Toxic. The method, boiled down:
as §1

The nature of data set [21]: Cytotoxicity upon MRC-5 cells (diploid embryonic lung cell line) at 1.6 uM conc. Format: cell-based, MRC5. The following applies: human. The method in brief:
as §2

The nature of data set [22]: Cytotoxicity upon MRC-5 cells (diploid embryonic lung cell line) at 12.5 uM. The format is cell-based, MRC5. The following applies: human. The method in brief: as §2
Data set [23] can be described thus: Cytotoxicity upon MRC-5 cells (diploid embryonic lung cell line) at 3.1 uM. The following applies: human. The format is cell-based, MRC5. The method in brief: as §2
Data set [24] can be described thus: Cytotoxicity upon MPMs (mouse peritoneal macrophages) at 3.1 uM conc.;NT=No Toxicity. The method, boiled down:
as §1

The nature of data set [25]: Cytotoxicity upon MPMs (mouse peritoneal macrophages) at 6.3 uM. The method, boiled down: as §1
Data set [26] in a line: Cytotoxicity upon MRC-5 cells (diploid embryonic lung cell line) at 1 uM. Format: cell-based, MRC5. Conditions: human. The method in brief:
as §2

Data set [27] can be described thus: Cytotoxicity upon MRC-5 cells (diploid embryonic lung cell line) at 32 uM. The format is cell-based, MRC5. The following applies: human. The method in brief:
as §2

The nature of data set [28]: Cytotoxicity upon MRC-5 cells (diploid embryonic lung cell line) at 8 uM. Conditions: human. Format: cell-based, MRC5. The method, boiled down:
as §2

Data set [29] relates to Mus musculus. The data set can be described thus: Antimalarial activity on Plasmodium berghei in mice (Mus musculus) dosed at 40 mg/kg at day 7. The format is functional. The method, boiled down: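 Female Swiss CD-1 mice (4 weeks, 20-25 g), three per group, infected ip with about 10⁷ P. berghei ANKA 65 parasitized erythrocytes from an infected donor. Dosed orally at 40 mg/kg in 100% DMSO at infection, then ip for the following 4 days. Parasitaemia reduction and mean survival time compared with three DMSO-dosed infected controls.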

For data set [30], the system named is Mus musculus. The data set can be described thus: Change in the mean survival time of the treated mice infected with Plasmodium berghei, dosed at 40 mg/kg. Format: functional. The method in brief:
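P. berghei ANKA 65 in 4-week-old female Swiss CD-1 mice (20-25 g), infected ip with about 10⁷ parasitized erythrocytes; 40 mg/kg given orally at infection (formulated in 100% DMSO), then ip over the following 4 days; three mice per group; mean survival time of treated mice compared with three infected DMSO-dosed controls.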

The nature of data set [31]: Cytotoxicity upon MPMs (mouse peritoneal macrophages) at 2 uM concentration; No toxicity. The method, boiled down: as §1
Data set [32] in a line: Cytotoxicity upon MPMs (mouse peritoneal macrophages) at 3.1 uM concentration; No toxicity. The method in brief:
as §1

The nature of data set [33]: Cytotoxicity upon MPMs (mouse peritoneal macrophages) at 32 uM concentration; No toxicity. The method in brief:
as §1

The nature of data set [34]: Cytotoxicity upon MPMs (mouse peritoneal macrophages) at 6.3 uM concentration; No toxicity. The method in brief:
as §1

A short description of data set [35]: Cytotoxicity upon MPMs (mouse peritoneal macrophages) at 8 uM concentration; No toxicity. The method in brief:
as §1

Data set [36] in a line: Cytotoxicity upon MPMs (mouse peritoneal macrophages) at 12.5 uM concentration; No toxicity. The method in brief: as §1
Data set [37] in a line: Cytotoxicity upon MRC-5 cells (diploid embryonic lung cell line) at 1.6 uM concentration. Format: cell-based, MRC5. The following applies: human. The method in brief: as §2

With `CCN(CC)Cc1cc(Nc2ccnc3cc(Cl)ccc23)ccc1O.Cl`, the NT entry in data set [1] and in [2] was “No toxicity” in each case. This molecule registered a cytotoxicity at 12.5 µM in data set [3] of 0%. The cytotoxicity at 25 µM in data set [4] was found to be 91%. The cytotoxicity at 3.1 µM in data set [5] was 0%. In [6], this molecule gave a cytotoxicity at 32 µM of 91%. In [7], this molecule had a cytotoxicity at 6.3 µM of 0%. Moreover, in data set [8], the cytotoxicity at 8 µM is 0%. Moreover, the Cytotoxicity result in [9], in data set [10] and in data set [11] was “Toxic” throughout. The cytotoxicity at 1 µM in [12] was 0%. Further, the figures for the IC50 in the data set with Plasmodium falciparum [13], in the data set with Plasmodium falciparum [14] and in the data set on Plasmodium falciparum [15] were 14.5 nM, 7.4 nM and 7.3 nM, respectively.

For the molecule `O=C(CN1CCCCC1)Nc1cc(COC(=O)CCCCCCCN2CCCCC2)cc(Nc2ccnc3cc(Cl)ccc23)c1`, in [16], the NT result was “Cytotoxicity upon MPMs at 2 uM”. The molecule also returned a cytotoxicity at 25 µM in data set [17] of 83%. This molecule also showed a cytotoxicity at 6.3 µM in data set [18] of 84%. For the same molecule, the Cytotoxicity result in [19] and in data set [20] was “Toxic” throughout. In the data set on Plasmodium falciparum [14], the IC50 was found to be 165 nM. Moreover, in data set [21], the cytotoxicity at 1.6 µM came out at 0%.

For the molecule `O=C(CN1CCCCC1)Nc1cc(COC(=O)c2ccnc3ccccc23)cc(Nc2ccnc3cc(Cl)ccc23)c1`, the NT result in data set [16] is “Cytotoxicity upon MPMs at 2 uM”. The cytotoxicity at 25 µM in data set [17] amounted to 100%. The molecule also showed a cytotoxicity at 6.3 µM in data set [18] of 100%. In addition, the Cytotoxicity entry in data set [19] and in [20] was “Toxic” each time. This molecule returned an IC50 with Plasmodium falciparum [14] of 25.6 nM. In data set [21], this molecule showed a cytotoxicity at 1.6 µM of 62%.

Consider `CC1CCN(CC(=O)Nc2cc(CO)cc(Nc3ccnc4cc(Cl)ccc34)c2)CC1`, for which, in [22], the cytotoxicity at 12.5 µM amounted to 100%. Moreover, the cytotoxicity at 3.1 µM in data set [23] was 0%. The cytotoxicity at 6.3 µM in data set [18] was 0%. Further, the Cytotoxicity result in data set [19] and in [20] was “Toxic” in each case. Further, in the data set on Plasmodium falciparum [14], the IC50 stood at 77.7 nM.

`O=C(CN1CCCCC1)Nc1cc(CO)cc(Nc2ccnc3cc(Cl)ccc23)c1`: the NT entry in data set [24] and in data set [25] was “Cytotoxicity upon MPMs at 6.3 uM” each time. The cytotoxicity at 12.5 µM in data set [22] came to 0%. The cytotoxicity at 1 µM in data set [26] amounted to 0%. In [17], this molecule gave a cytotoxicity at 25 µM of 98%. Besides, the cytotoxicity at 3.1 µM in data set [23] was 0%. Also, in data set [27], the cytotoxicity at 32 µM turned out to be 99%. The same molecule had a cytotoxicity at 6.3 µM in data set [18] of 0%. This molecule gave a cytotoxicity at 8 µM in [28] of 0%. Besides, the Cytotoxicity result in [19] is given as “Toxic”. For the same molecule, the IC50 with Plasmodium falciparum [13] amounted to 152 nM; in the data set with Plasmodium falciparum [14], 44.5 nM; in the data set with Plasmodium falciparum [15], 89.6 nM. Besides, the Reduction in parasitemia with Mus musculus [29] is given as 60%. Moreover, the “Excess MST” value in the data set with Mus musculus [30] worked out at 110%. The same molecule showed a cytotoxicity at 1.6 µM in data set [21] of 0%.

Take `CCN(CC)CCCC(C)Nc1ccnc2cc(Cl)ccc12` (stereo not given) [CHLOROQUINE]: the NA entry in data set [31], in data set [32], in data set [33], in [34], in [35] and in [36] was “Not Active” in each case. The same molecule came in with a cytotoxicity at 12.5 µM in [3] of 0%. Also, the cytotoxicity at 25 µM in data set [4] stood at 0%. The cytotoxicity at 3.1 µM in [5] is 0%. This molecule yielded a cytotoxicity at 32 µM in [6] of 0%. Further, the cytotoxicity at 6.3 µM in [7] was 0%. The same molecule yielded a cytotoxicity at 8 µM in data set [8] of 0%. Also, in data set [12], the cytotoxicity at 1 µM came to 0%. Moreover, the cytotoxicity at 1.6 µM in data set [37] turned out to be 0%.
